Data published in ChEMBL document CHEMBL4014326, “Discovery of an Orally Bioavailable Benzimidazole Diacylglycerol Acyltransferase 1 (DGAT1) Inhibitor That Suppresses Body Weight Gain in Diet-Induced Obese Dogs and Postprandial Triglycerides in Humans” (J Med Chem, 2017).

Experiments:
[1] = target: T1, Diacylglycerol O-acyltransferase 1 (Homo sapiens, UniProt O75907); assay: Inhibition of recombinant human His6-tagged DGAT1 expressed in Sf9 insect cell membranes assessed as inhibition of triglyceride formation using diolein/oleyl-CoA as substrate after 30 mins by LC/MS/MS analysis
T1 sequence (O75907 whole entry): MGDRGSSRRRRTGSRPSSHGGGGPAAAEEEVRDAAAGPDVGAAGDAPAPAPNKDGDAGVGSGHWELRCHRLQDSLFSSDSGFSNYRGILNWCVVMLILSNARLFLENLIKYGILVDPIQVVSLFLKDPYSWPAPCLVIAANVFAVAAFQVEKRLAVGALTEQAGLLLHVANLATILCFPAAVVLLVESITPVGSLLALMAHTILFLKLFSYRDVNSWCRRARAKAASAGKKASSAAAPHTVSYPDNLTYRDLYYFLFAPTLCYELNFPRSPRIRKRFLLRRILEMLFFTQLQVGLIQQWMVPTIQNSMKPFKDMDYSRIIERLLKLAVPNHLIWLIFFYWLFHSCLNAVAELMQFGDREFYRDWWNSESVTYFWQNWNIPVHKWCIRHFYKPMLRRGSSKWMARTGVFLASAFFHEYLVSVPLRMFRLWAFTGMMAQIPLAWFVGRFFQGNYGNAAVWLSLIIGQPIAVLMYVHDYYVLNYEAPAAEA

Salmonella typhimurium [2] = assay: Genotoxicity in histidine depleted Salmonella typhimurium TA98 assessed as increase in reverting mutations up to 1000 ug in absence of S9 metabolic activation by Ames test; assay type: toxicity; conditions: salmonella enterica subsp. enterica serovar typhimurium
[3] = Permeability across basolateral to apical side in human Caco2 cells; assay type: ADME, cell-based; conditions: Caco-2, read-out: permeability
How it was run: (§1)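 Caco-2 monolayer permeability was measured in the A-B and B-A directions, and the efflux ratio was taken as B-A/A-B.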

[4] = AUC (0 to 8 hrs) in Sprague-Dawley rat at 3 mg/kg, po by LC/MS/MS analysis; assay type: ADME, organism-based; parameters: dose 3 mg/kg, time < 8 hr, route oral; conditions: in vivo
How it was run: (§2)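 Male Sprague-Dawley rats, 200-300 g, dosed iv (n = 2) or po (n = 3) as solutions in NMP/PG or PEG400/ETPGS vehicles. Blood was taken from a jugular vein catheter at 0.083 (iv only), 0.25, 0.5, 1, 2, 4, 6 and 8 h into EDTA tubes, and plasma was analysed by LC-MS/MS. Values are means ± SD.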

Salmonella typhimurium [5] = assay: Genotoxicity in histidine depleted Salmonella typhimurium TA98 assessed as increase in reverting mutations up to 1000 ug in presence of S9 metabolic activation by Ames test; assay type: toxicity; conditions: salmonella enterica subsp. enterica serovar typhimurium
Homo sapiens [6] = assay: Toxicity in human assessed as diarrhea at 150 mg, po as single oral dose; assay type: organism-based; conditions: in vivo
[7] = Drug metabolism in monkey hepatocytes assessed as [3H]-3-(3,5-dimethyl-4-(6-(5-phenyl-1,3,4-oxadiazol-2-yl)-1H-benzo[d]imidazol-2-yl)phenyl)-2,2-dimethylpropanoic acid formation at 12.5 uM after 18 hrs; assay type: ADME, cell-based, Macaca mulatta, Hepatocyte; conditions: rhesus monkey
How it was run: (§3)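 [3H]-labelled compound (12.5 µM) was incubated for 18 h with rat, dog, monkey or human hepatocytes, and metabolites were profiled.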

[8] = AUC (0 to 8 hrs) in Sprague-Dawley rat at 1mg/kg, iv by LC/MS/MS analysis; assay type: ADME, organism-based; parameters: time < 8 hr, dose 1 mg/kg, route intravenous; conditions: in vivo; how it was run: as §2
Salmonella typhimurium [9] = assay: Genotoxicity in histidine depleted Salmonella typhimurium TA100 assessed as increase in reverting mutations up to 1000 ug in absence of S9 metabolic activation by Ames test; assay type: toxicity; conditions: salmonella enterica subsp. enterica serovar typhimurium
[10] = Efflux ratio of permeability across basolateral to apical side over apical to basolateral side in human Caco2 cells; assay type: ADME, cell-based; conditions: Caco-2; how it was run: as §1
[11] = Drug metabolism in human hepatocytes assessed as [3H]-3-(3,5-dimethyl-4-(6-(5-phenyl-1,3,4-oxadiazol-2-yl)-1H-benzo[d]imidazol-2-yl)phenyl)-2,2-dimethylpropanoic acid formation at 12.5 uM after 18 hrs; assay type: ADME, cell-based, Hepatocyte; how it was run: as §3
[12] = Drug metabolism in rat hepatocytes assessed as [3H]-3-(3,5-dimethyl-4-(6-(5-phenyl-1,3,4-oxadiazol-2-yl)-1H-benzo[d]imidazol-2-yl)phenyl)-2,2-dimethylpropanoic acid formation at 12.5 uM after 18 hrs; assay type: ADME, cell-based, Hepatocyte; how it was run: as §3
[13] = target: T2, Diacylglycerol O-acyltransferase 1 (Mus musculus, UniProt Q9Z2A7); assay: Inhibition of DGTA1 in mouse C2C12 cells assessed as inhibition of triglyceride formation after 2 hrs by LC/MS/MS analysis; assay type: cell-based
T2 sequence (Q9Z2A7 whole entry): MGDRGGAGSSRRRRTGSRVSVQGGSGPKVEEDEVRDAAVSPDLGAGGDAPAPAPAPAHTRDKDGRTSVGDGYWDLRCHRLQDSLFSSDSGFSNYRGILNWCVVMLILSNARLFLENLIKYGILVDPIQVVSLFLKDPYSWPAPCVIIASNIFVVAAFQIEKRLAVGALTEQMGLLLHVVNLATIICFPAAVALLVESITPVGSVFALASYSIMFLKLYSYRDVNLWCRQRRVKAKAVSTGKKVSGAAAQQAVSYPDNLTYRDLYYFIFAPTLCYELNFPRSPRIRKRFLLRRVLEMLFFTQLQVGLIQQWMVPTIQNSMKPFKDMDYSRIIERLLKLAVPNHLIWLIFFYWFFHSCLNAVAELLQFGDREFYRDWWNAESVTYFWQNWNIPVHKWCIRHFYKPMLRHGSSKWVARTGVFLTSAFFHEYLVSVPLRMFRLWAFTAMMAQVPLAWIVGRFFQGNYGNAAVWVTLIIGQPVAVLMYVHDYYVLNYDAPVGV
How it was run: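 C2C12 cells were seeded in DMEM with 5 mM glucose and 10% FBS for 18 h at 37 °C. Medium was then replaced with DMEM, 5 mM glucose and 250 µM oleate-BSA plus inhibitor (0.5% DMSO final) for 2 h at 37 °C. Cells were extracted with butanol containing tripalmitolein internal standard and triglyceride was read by LC-MS/MS. An 11-point, 3-fold dose response was run in quadruplicate.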

[14] = Cmax in Sprague-Dawley rat at 3 mg/kg, po by LC/MS/MS analysis; assay type: ADME, organism-based; parameters: dose 3 mg/kg, route oral; conditions: in vivo; how it was run: as §2
[15] = Tmax in Sprague-Dawley rat 3 mg/kg, po by LC/MS/MS analysis; assay type: ADME, organism-based; conditions: in vivo; how it was run: as §2
[16] = Drug metabolism in dog hepatocytes assessed as [3H]-(2S,3S,4S,5R,6S)-3,4,5-trihydroxy-6-(3-(4-(6-(5-(4-methoxyphenyl)-1,3,4-oxadiazol-2-yl)-1H-benzo[d]imidazol-2-yl)-3,5-dimethylphenyl)-2,2-dimethylpropanoyloxy)tetrahydro-2H-pyran-2-carboxylic acid formation at 12.5 uM after 18 hrs; assay type: ADME, cell-based, Canis lupus familiaris, Hepatocyte; how it was run: as §3
Salmonella typhimurium [17] = assay: Genotoxicity in histidine depleted Salmonella typhimurium TA100 assessed as increase in reverting mutations up to 1000 ug in presence of S9 metabolic activation by Ames test; assay type: toxicity; conditions: salmonella enterica subsp. enterica serovar typhimurium
Homo sapiens [18] = assay: Toxicity in human assessed as nausea at 150 mg, po as single oral dose; assay type: organism-based; conditions: in vivo
[19] = Clearance in Sprague-Dawley rat at 1 mg/kg, iv by LC/MS/MS analysis; assay type: ADME, organism-based; conditions: in vivo; how it was run: as §2
[20] = Volume of distribution at steady state in Sprague-Dawley rat at 1 mg/kg, iv by LC/MS/MS analysis; assay type: ADME, organism-based; conditions: in vivo, read-out: Vdss; how it was run: as §2

COc1ccc(-c2nnc(-c3ccc4nc(-c5c(C)cc(CC(C)(C)C(=O)O)cc5C)[nH]c4c3)o2)cc1
IC50 [1]: 17 nM
Activity (Salmonella typhimurium [2]): Non-Toxic
Papp B→A [3]: 10 ×10⁻⁶ cm/s
AUC(0-t) at 8 h [4]: 10.4 µM·h
Activity (Salmonella typhimurium [5]): Non-Toxic
Activity (Homo sapiens [6]): Toxic
Drug metabolism [7]: Metabolite_Detected
AUC(0-t) at 8 h [8]: 3.86 µM·h
Activity (Salmonella typhimurium [9]): Non-Toxic
efflux ratio [10]: 2.4
Drug metabolism [11]: Metabolite_Detected
Drug metabolism [12]: Metabolite_Detected
IC50 [13]: 151 nM
Cmax [14]: 3.55 µM
Tmax [15]: 1.2 h
Drug metabolism [16]: Metabolite_Detected
Activity (Salmonella typhimurium [17]): Non-Toxic
Activity (Homo sapiens [18]): Toxic
clearance [19]: 9.5 mL/min/kg
Vd [20]: 0.6 L/kg
